In ChEMBL document CHEMBL1770108, “Design and synthesis of substituted N-(1,3-diphenyl-1H-pyrazol-5-yl)benzamides as positive allosteric modulators of the metabotropic glutamate receptor subtype 5” (Bioorg Med Chem Lett, 2011):

Columns and labels:
[1] = target: T1, Metabotropic glutamate receptor 5 (Rattus norvegicus, UniProt P31424); assay: Antagonist activity at rat mGluR5 expressed in HEK293T cells assessed as inhibition of glutamate-induced calcium flux by calcium fluorescence assay; assay type: functional, cell-based, HEK-293T
In short: (§1)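 Rat mGluR5-expressing cells loaded with a calcium-sensitive fluorescent dye receive vehicle or test compound. After 2.5 min, an EC20 concentration of glutamate is added, then an EC80 concentration 1 min later. This triple-add protocol allows simultaneous detection of agonist, potentiator and antagonist activity. Intracellular calcium release is read kinetically in every well by an imaging plate reader.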

[2] = target: T1, Metabotropic glutamate receptor 5; assay: Displacement of [3H]-MPEP from mGluR5 in rat brain; assay type: tissue-based
In short: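 Radioligand displacement binding using [3H]MPEP on rat brain membranes.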

[3] = target: T1, Metabotropic glutamate receptor 5; assay: Agonist activity at rat mGluR5 expressed in HEK293T cells assessed as effect on glutamate-induced calcium flux by calcium fluorescence assay; assay type: functional, cell-based, HEK-293T; in short: as §1
[4] = target: Metabotropic glutamate receptor 5 (Rattus norvegicus) (UniProt P31424); assay: Agonist activity at rat mGluR5 expressed in HEK293T cells assessed as increase of glutamate-induced calcium flux by calcium fluorescence assay relative to control; assay type: functional, cell-based; details: HEK-293T; in short: as §1
Metabotropic glutamate receptor 5 (Rattus norvegicus), sequence (P31424 21-1203 limits assumed): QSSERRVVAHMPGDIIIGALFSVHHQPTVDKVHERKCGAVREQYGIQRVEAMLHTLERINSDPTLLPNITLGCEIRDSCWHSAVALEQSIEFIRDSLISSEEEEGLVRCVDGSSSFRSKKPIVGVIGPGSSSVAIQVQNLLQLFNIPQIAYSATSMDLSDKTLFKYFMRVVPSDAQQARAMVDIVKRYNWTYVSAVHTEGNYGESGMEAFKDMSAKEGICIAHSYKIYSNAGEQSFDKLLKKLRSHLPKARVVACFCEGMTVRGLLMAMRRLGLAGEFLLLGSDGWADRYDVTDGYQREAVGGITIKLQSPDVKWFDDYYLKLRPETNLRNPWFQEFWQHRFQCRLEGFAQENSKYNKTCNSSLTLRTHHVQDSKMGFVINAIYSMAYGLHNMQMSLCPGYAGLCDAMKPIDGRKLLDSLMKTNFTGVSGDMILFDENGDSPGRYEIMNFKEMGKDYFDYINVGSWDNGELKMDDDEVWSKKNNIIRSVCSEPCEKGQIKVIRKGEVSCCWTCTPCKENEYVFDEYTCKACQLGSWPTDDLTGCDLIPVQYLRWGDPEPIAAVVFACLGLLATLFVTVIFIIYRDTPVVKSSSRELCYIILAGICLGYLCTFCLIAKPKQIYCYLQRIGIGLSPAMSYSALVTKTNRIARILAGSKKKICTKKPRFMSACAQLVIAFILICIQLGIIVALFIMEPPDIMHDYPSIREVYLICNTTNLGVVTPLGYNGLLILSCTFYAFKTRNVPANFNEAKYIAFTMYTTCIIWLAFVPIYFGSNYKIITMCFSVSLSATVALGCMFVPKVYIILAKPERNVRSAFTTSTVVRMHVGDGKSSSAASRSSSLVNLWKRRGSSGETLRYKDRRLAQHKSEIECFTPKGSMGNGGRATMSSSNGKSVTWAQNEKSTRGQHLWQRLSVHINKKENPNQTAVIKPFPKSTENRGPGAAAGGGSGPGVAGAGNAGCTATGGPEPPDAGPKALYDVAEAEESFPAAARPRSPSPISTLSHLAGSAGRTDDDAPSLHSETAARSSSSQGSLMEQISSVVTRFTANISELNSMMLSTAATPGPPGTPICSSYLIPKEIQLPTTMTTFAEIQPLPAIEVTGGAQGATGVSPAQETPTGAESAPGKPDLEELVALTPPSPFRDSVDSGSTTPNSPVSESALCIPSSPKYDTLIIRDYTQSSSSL

T1 sequence (P31424 whole entry): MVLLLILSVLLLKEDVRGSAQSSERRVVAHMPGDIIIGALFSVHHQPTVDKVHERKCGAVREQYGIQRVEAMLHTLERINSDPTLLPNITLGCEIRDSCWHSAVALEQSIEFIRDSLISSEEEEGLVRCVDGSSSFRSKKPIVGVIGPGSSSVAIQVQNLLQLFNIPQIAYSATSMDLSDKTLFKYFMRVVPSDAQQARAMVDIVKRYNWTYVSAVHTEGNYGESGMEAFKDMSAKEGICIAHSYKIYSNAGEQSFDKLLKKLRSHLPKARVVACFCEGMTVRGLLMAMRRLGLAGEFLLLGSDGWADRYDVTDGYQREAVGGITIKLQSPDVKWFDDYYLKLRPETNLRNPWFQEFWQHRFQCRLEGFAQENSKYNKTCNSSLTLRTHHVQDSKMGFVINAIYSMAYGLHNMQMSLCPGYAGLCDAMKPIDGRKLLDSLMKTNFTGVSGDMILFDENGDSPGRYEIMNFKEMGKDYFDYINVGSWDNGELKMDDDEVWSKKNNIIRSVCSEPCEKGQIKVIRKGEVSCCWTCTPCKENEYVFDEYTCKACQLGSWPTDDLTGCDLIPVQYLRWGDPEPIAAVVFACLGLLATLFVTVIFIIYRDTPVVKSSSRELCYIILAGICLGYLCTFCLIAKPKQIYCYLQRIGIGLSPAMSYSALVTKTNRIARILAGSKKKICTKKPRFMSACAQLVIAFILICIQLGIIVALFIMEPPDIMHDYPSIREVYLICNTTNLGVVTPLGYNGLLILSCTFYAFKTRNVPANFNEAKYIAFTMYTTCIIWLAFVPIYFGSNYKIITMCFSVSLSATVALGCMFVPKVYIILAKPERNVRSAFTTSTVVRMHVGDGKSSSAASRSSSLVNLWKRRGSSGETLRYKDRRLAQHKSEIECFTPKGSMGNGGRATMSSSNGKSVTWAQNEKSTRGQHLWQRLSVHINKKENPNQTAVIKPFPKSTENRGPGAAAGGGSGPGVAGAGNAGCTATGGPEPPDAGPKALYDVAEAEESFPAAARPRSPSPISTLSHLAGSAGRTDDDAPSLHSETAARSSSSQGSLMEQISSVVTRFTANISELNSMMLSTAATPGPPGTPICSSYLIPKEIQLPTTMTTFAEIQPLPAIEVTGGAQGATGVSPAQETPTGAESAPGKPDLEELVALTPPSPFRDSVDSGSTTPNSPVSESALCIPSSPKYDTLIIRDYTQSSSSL

| SMILES | IC50 [1] | Ki [2] | EC50 [3] | Activity [4] |
| --- | --- | --- | --- | --- |
| CCCc1cccc(NC(=O)c2cc(F)cc(C#N)c2)n1 | 165 nM | 325 nM |  |  |
| N#Cc1cc(C(=O)Nc2cc(-c3ccccc3)nn2-c2ccccc2Cl)ccc1-c1cccc2ccccc12 |  | > 10000 nM | 2170 nM | 50.2% |
| N#Cc1cc(C(=O)Nc2cc(-c3ccccc3)nn2-c2ccccc2Cl)ccc1-c1ccc(F)cc1 |  | 23 nM | 2430 nM | 68% |
| CCc1cccc(NC(=O)c2cc(F)cc(C#N)c2)n1 | 169 nM | 762 nM |  |  |
| CCCCc1cccc(NC(=O)c2cc(F)cc(C#N)c2)n1 | 1550 nM | 1050 nM |  |  |

The next lines start with the values.

| IC50 [1] | Ki [2] | EC50 [3] | Activity [4] | SMILES |
| --- | --- | --- | --- | --- |
|  | 344 nM | 646 nM | 67.6% | O=C(Nc1cc(-c2ccccc2)nn1-c1ccccc1Cl)c1cc(-c2cc(F)cc(F)c2)ccn1 |
|  | 37 nM | 4140 nM | 61.8% | N#Cc1cc(C(=O)Nc2cc(-c3ccccc3)nn2-c2ccccc2Cl)ccc1-c1ccccc1 |
|  | 2060 nM | > 30000 nM |  | N#Cc1cc(C(=O)Nc2cc(-c3ccccc3)nn2-c2ccccc2Cl)ccc1-c1cccc(F)c1 |
| 4170 nM | 2830 nM |  |  | Cc1ccc(NC(=O)c2cc(F)cc(C#N)c2)nc1 |
